Data: publication PMC7771297 (Oncogene, 2017)

Legend:
[1] = system: PAIII rat prostate adenocarcinoma cells; experiment: IP-MS of PTHrP1–17 in PAIII conditioned media with MMP inhibition; format: cell-based
[2] = system: SAOS-2 osteosarcoma cells; experiment: IP-MS of PTHrP1–17 in SAOS-2 conditioned media with exogenous MMP-3; format: cell-based, human; settings: SAOS-2+MMP-3 100 ng/ml; SAOS-2 alone = 0.004
[3] = system: PTH1R; settings: PTH1R overexpressing CHO-K1 cells; cited from earlier work
[4] = system: PTH1R; settings: PTH1R overexpressing CHO-K1 cells; cited from earlier work; remark: listed apart in the source
[5] = target: MMP-3 (Homo sapiens, UniProt P08254); experiment: MMP-3 processing of PTHrP; format: in vitro ADME; settings: MALDI-TOF
MMP-3, sequence (P08254 100-272 limits assumed): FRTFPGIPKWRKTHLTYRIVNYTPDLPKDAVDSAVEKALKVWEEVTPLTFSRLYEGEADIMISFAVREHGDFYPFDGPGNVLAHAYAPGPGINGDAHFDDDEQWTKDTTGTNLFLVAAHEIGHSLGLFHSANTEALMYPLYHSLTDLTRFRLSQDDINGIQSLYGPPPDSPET
How it was run: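 Recombinant PTHrP1–86 (100 ng) was digested 1 h with active MMP-3 (100 ng) in 0.15 M NaCl, Tris pH 7.6 buffer. Products were resolved by SDS-PAGE with Coomassie staining and by immunoblot. N-terminal sequencing was done, and for MALDI-TOF peptides were C18-extracted and mixed with α-cyano-4-hydroxycinnamic acid matrix.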

[6] = system: ERK phosphorylation in MSCs; experiment: ERK phosphorylation in primary MSCs; format: cell-based, mouse; settings: 10 nM, 5 min, vs control or scrambled peptide
[7] = system: ERK phosphorylation in MC3T3 osteoblasts; experiment: ERK phosphorylation in osteoblasts; format: cell-based, mouse; settings: 10 nM, 5 min, serum free media, vs control or scrambled peptide
[8] = system: CREB phosphorylation in MC3T3 osteoblasts; experiment: CREB phosphorylation in MC3T3 osteoblasts; format: cell-based, mouse; settings: MC3T3, 10 nM for 5 min in serum free media
How it was run: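 Immunoblot of MC3T3 osteoblasts exposed to peptides for 5 min in serum-free media. Controls were serum-free (S0), 10% serum (S10) and a scrambled peptide. Cells were lysed in RIPA buffer (pH 8) and protein was measured by BCA. Blots were blocked in 5% BSA for 1 h, probed with primary antibody then HRP-conjugated secondary, with actin as loading control. Run in triplicate.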

[9] = target: T1, PTH1R (Mus musculus, UniProt P41593); experiment: cAMP production in MC3T3 osteoblasts; format: cell-based; settings: MC3T3, 10 nM for 15 min, n = 5/group
T1 sequence (P41593 27-591): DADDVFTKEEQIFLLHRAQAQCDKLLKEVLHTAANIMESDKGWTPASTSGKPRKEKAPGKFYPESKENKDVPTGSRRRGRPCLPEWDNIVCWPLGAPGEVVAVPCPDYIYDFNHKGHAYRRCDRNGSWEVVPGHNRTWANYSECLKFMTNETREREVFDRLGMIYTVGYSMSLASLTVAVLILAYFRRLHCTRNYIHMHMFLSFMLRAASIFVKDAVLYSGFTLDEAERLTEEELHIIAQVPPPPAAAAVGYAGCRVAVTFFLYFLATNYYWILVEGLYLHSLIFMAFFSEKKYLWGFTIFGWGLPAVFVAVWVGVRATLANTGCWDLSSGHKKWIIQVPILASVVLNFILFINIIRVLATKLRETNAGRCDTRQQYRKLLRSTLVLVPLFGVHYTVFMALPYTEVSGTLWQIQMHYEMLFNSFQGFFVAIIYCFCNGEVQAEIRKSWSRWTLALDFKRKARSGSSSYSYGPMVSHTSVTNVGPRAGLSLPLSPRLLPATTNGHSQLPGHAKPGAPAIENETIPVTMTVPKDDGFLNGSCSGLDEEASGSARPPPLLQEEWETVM
How it was run: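 MC3T3 osteoblasts were plated at 2.5 × 10^4 cells/well and exposed to peptides for 15 min (range 1–100 tested), n = 5/group. cAMP was measured with the cAMP-Glo luminescent assay. The forskolin analogue NKH477 (15 min) served as positive control. Groups were compared by ANOVA with Tukey's test.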

[10] = target: T1, PTH1R; experiment: Calcium flux in MC3T3 osteoblasts; format: cell-based; settings: MC3T3, 10 nM, fluorescence in individual cells, n = 20/group
How it was run: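 MC3T3 cells (1 × 10^5) were loaded with Fluo-4 Direct calcium reagent and imaged by time-lapse fluorescence microscopy before and after peptide addition (0 and 60 s frames shown). Fluorescence rise was quantified in individual cells, n = 20/group, from three fields of view per condition.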

[11] = target: T1, PTH1R; experiment: ERK phosphorylation in PTH1R knockdown MC3T3 cells; format: cell-based; settings: shPTH1R MC3T3 versus control shRNA, 10 nM for 5 min
How it was run: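 PTH1R knockdown MC3T3 clones were made by lentiviral transduction of a pool of three shRNAs, with scrambled-sequence shControl clones; clone D was used. Cells got peptides for 5 min and were lysed in RIPA. Phospho-ERK immunoblots were blocked in 5% BSA, detected with HRP secondary and normalised to actin loading control. Triplicate experiments.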

[12] = target: T1, PTH1R; experiment: Calcium flux in PTH1R knockdown MC3T3 cells; format: cell-based; settings: shPTH1R versus shControl MC3T3, 10 nM
How it was run: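 Stable shPTH1R MC3T3 clones came from lentiviral transduction of three pooled PTH1R shRNAs; shControl clones carried a scrambled sequence. Cells (1 × 10^5) were loaded with Fluo-4 Direct. Time-lapse microscopy followed fluorescence after peptide addition. Increases (RFU) were measured in single cells, n = 20/group, from three fields per condition. A second shPTH1R clone was also tested.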

[13] = system: osteoblasts; experiment: Tumour necrosis factor-α-induced cell death of osteoblasts; format: cell-based
[14] = system: MSCs; experiment: Migration of primary MSCs; format: cell-based, mouse; settings: 10 nM in serum free media, 6 h / 5-h (methods), n = 3/group
[15] = system: MC3T3 cells; experiment: Migration of MC3T3 osteoblasts; format: cell-based, mouse; settings: MC3T3, 10 nM in serum free media, 6 h / 5-h (methods), n = 3/group
How it was run: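 Modified Boyden chamber assay: after 24-h serum starvation, 5 × 10^5 MC3T3 cells were seeded in the upper chamber (n = 3/group). Migration toward peptide in serum-free media ran at 37 °C, 5 h per methods (6 h in legend). Serum-free and 1% serum media were negative and positive controls. Cells were counted per ×20 field in five micrographs per condition.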

[16] = system: SCID-Beige mice; experiment: Murine model of ectopic bone formation; format: in vivo, mouse; settings: 40 μg/kg/day s.c., 21 days
How it was run: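 Gelfoam sponges loaded with 1 × 10^6 bone marrow MSCs from C57BL/6 mice were implanted s.c. into randomized 6-week-old male SCID-Beige mice, two implants per flank, n = 3/group. After 1-week recovery, peptides or vehicle were injected s.c. daily at 40 μg/kg/day for 21 days. Ossicles were excised for μCT and trichrome histology, with bone matrix quantified.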

[17] = system: RANKL; experiment: RANKL expression in whole bone marrow co-cultures; format: cell-based, mouse; settings: 10 nM for 48 h
[18] = system: osteoprotegerin (OPG); experiment: OPG expression in whole bone marrow co-cultures; format: cell-based, mouse; settings: 10 nM for 48 h
[19] = system: SCID-Beige mice; experiment: In vivo calvarial injection assay; design: species or system mouse; settings: 2 μg s.c. over the calvaria every 6 h for 3 days, n = 3/group
How it was run: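 Randomized 4–6-week-old female SCID-Beige mice (n = 3/group) received 2 μg peptide s.c. over the calvaria every 6 h for 3 days. Calvariae were harvested 10 h after the last injection, fixed and scanned by high-resolution μCT. They were then decalcified (14% EDTA, pH 7.4, 3 days) and paraffin-embedded, and 5 μm sections were stained with H&E, trichrome and TRAcP. Bone-lining multinucleated TRAcP-positive osteoclasts were counted per μm bone.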

[20] = system: calvariae of Rag2−/− neonates; experiment: Neonatal calvaria ex vivo assay; design: species or system mouse; settings: 10 nM, 14 days, n = 4/group
How it was run: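 Calvariae were isolated from 4-day-old Rag2−/− neonates and kept in organ culture. They were exposed to peptides for 14 days, n = 4/group.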

[21] = bone marrow cultures, n = 3/group

Q: Which results are given for `CNC(=O)[C@H](Cc1c[nH]c2ccccc12)NC(=O)[C@@H](CC(=O)NO)CC(C)C` [GM6001]?
A: reduction of the amount of PTHrP1–17 in conditioned media ([1]; PAIII, GM6001 10 μM, serum free 24 h, IP-MS with SIS1–17): 77%; ratio of endogenous PTHrP1–17 to PTHrP1–17 SIS (peak areas) ([1]; PaIII+GM6001 10 μM, PaIII alone = 0.13): 0.03

Q: With “MMP-3: recombinant MMP-3 (Millipore, #444217) added to SAOS-2 cells” as the molecule, how does the “ratio of endogenous PTHrP1–17 to PTHrP1–17 SIS (peak areas)” value [2] read?
A: The value was 0.03.

Q: Which results are given for “PTHrP1–16: N-terminal PTHrP fragment of a recent study (ref 31) (AVSEHQLLHDKGKSIQ; UniProt P12272 37-52, looked up, fragment)”?
A: cAMP production [3]: does not result in cAMP production; calcium flux [4]: no effect on calcium flux

Q: What does the source list for “PTHrP1–36: mature 36 amino acid form of parathyroid hormone-related protein (ProImmune)”?
A: further cleavage of PTHrP1–36 by MMP-3 ([5]; 0.15 M NaCl, 50 mM Tris pH 7.6): further cleaved to distinct stable peptide products; time in which MMP-3 generated the main PTHrP products ([5]; kinetic analyses): ≤ 1 h; ERK phosphorylation [6]: induced ERK phosphorylation within 5 min; ERK phosphorylation [7]: induced ERK phosphorylation within 5 min; CREB phosphorylation [8]: only induced by PTHrP1–36; cAMP production [9]: induced cAMP; calcium flux [10]: triggered increases in calcium flux; ability to induce ERK phosphorylation in PTH1R knockdown cells [11]: abrogated; calcium flux in PTH1R knockdown cells [12]: significantly reduced; prevention of tumour necrosis factor-α-induced cell death [13]: did not prevent; migration [14]: significantly increased migration; migration [15]: significantly increased migration; osteoid in trichrome stained ossicle sections ([16]; n = 3/group): a significant amount of osteoid; trabecular bone volume of hind limbs ([16]; compared to control): significantly more bone; bone formation in ectopic ossicles, μCT ([16]; intermittent, n = 3/group): revealed bone formation; RANKL expression (real-time PCR) [17, 21]: significantly enhanced RANKL expression; ratio of average RANKL:OPG transcripts ([17]; bone marrow cultures, real-time PCR): 15.03; RANKL expression (RT-PCR) ([17]; primary bone marrow cultures): increased RANKL expression; OPG expression (real-time PCR) [18, 21]: suppressing OPG; OPG expression (RT-PCR) ([18]; primary bone marrow cultures): appeared to suppress the expression of osteoprotegerin (OPG); bone resorption of calvaria [19]: displayed areas of extensive bone resorption; bone formation in calvaria ex vivo [20]: no evidence of bone formation; degradation of calvaria ex vivo [20]: significant degradation of the calvaria
